The source of these data is ChEMBL document CHEMBL4613227, “Synthesis and evaluation of the HIF-1α inhibitory activity of 3(5)-substituted-4-(quinolin-4-yl)- and 4-(2-phenylpyridin-4-yl)pyrazoles as inhibitors of ALK5” (Bioorg Med Chem Lett, 2020).

Molecules are shown by their SMILES. Active and inactive are the calls of the source. The rule behind the calls is not given here.

For series [1], the target named is T1, TGF-beta receptor type-1 (Homo sapiens) (UniProt P36897).
T1 sequence (whole entry): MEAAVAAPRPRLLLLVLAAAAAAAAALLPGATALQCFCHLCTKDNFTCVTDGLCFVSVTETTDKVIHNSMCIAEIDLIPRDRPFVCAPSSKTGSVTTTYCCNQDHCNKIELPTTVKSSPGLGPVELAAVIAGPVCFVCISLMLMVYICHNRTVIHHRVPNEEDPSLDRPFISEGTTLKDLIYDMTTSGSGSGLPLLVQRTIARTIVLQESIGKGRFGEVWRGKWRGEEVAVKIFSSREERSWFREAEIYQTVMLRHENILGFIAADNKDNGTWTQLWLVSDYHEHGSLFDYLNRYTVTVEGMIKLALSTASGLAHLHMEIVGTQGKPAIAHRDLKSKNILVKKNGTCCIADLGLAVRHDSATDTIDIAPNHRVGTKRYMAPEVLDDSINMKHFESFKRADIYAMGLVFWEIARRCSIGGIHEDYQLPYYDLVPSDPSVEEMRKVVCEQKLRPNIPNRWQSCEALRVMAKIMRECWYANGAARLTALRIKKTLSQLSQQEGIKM
Nature of the series: Inhibition of recombinant GST-tagged human ALK5 expressed in baculovirus infected Sf9 insect cells assessed as residual activity at 10 uM. The essentials:
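Single-point kinase screen at 10 μM, in duplicate; ALK5 as human GST-fusion from baculovirus/Sf9, p38α as untagged human protein from E. coli; residual activity relative to DMSO vehicle, mean ± SD of two independent experiments.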

A further series deals with T2, TGF-beta receptor type-1 (Homo sapiens, UniProt P36897).
T2 sequence (P36897 whole entry): T1 sequence (whole entry)
The series is described as follows: Inhibition of recombinant GST-tagged human ALK5 expressed in baculovirus infected Sf9 insect cells. The essentials: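 IC50 determination against ALK5 (human GST-fusion, Sf9 baculovirus) and p38α (untagged human, E. coli); values averaged from three independent experiments run in triplicate.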

The target of series [2] is Hypoxia-inducible factor 1-alpha (Homo sapiens) (UniProt Q16665). Nature of the series: Inhibition of HIF1-alpha (unknown origin).
Chain of Hypoxia-inducible factor 1-alpha (Homo sapiens) (Q16665 whole entry, looked up): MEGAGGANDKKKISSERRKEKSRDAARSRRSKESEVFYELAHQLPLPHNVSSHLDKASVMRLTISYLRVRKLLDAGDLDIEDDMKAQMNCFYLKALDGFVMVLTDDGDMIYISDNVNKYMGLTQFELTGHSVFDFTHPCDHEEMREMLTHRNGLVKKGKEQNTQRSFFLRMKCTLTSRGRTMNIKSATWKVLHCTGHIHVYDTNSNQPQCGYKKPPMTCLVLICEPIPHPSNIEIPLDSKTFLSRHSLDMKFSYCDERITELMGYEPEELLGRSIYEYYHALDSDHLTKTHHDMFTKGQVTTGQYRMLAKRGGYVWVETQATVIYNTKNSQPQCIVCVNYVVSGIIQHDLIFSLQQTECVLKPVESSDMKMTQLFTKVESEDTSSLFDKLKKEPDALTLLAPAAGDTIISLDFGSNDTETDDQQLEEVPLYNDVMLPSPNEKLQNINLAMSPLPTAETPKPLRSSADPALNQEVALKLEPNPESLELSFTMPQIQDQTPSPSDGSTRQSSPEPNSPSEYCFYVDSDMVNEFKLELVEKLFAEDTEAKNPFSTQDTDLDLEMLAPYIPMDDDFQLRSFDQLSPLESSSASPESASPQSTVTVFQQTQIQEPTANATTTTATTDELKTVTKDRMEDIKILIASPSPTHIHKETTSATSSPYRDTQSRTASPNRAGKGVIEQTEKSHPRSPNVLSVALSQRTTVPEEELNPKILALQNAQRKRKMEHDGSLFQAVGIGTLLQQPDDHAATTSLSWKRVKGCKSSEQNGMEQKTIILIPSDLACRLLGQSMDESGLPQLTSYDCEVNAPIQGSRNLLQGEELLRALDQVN
For series [3], the system named is HCT-116. The series is described as follows: Cytotoxicity against human HCT116 cells up to 50 uM after 24 hrs by MTT assay. Type of series: cell-based. Conditions: hct-116, 24 h. Summed up:
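Cell viability of HCT116 by MTT after 24 h exposure to graded concentrations up to 50 μM.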
On the technique in general: Formazan colour is commonly taken as a measure of viable cells.

Series [4] concerns HCT-116. The series is described as follows: Inhibition of hypoxia-induced HIF1alpha protein expression in human HCT116 cells incubated for 12 hrs under hypoxic condition by Western blot analysis. Type of series: functional, cell-based. Summed up:
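HCT116 held under normoxia or hypoxia 12 h with graded concentrations; nuclear extracts probed for HIF-1α by Western blot, Topo-I as loading control.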
On the technique in general: A western blot detects proteins with antibodies after separation by electrophoresis.

Series [5] has as its system HCT-116. Nature of the series: Inhibition of TNFalpha-induced HIF1alpha expression in human HCT116 cells at 10 to 50 uM by Western blot analysis. Type of series: functional, cell-based. Summed up:
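HCT116 exposed to TNF 10 ng/mL for 24 h with graded concentrations; total protein blotted for HIF-1α, Topo-I reprobe as loading control.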

For series [6], the system named is HCT-116. Nature of the series: Induction of apoptosis in human HCT116 cells assessed as late apoptotic cells at 50 uM after 12 hrs by Annexin-V/PI-staining based flow cytometric analysis (reference value: 0.2%). Type of series: functional.
Series [7] relates to HCT-116. The series is described as follows: Induction of apoptosis in human HCT116 cells assessed as early apoptotic cells at 50 uM preincubated for 12 hrs followed by TNF stimulation and measured after 24 hrs by Annexin-V/PI-staining based flow cytometric analysis (reference value: 2.8%). Type of series: functional. In general terms: In flow cytometry, cells or beads pass a laser one at a time.

Series [8] has as its system HCT-116. Nature of the series: Induction of apoptosis in human HCT116 cells assessed as late apoptotic cells at 50 uM preincubated for 12 hrs followed by TNF stimulation and measured after 24 hrs by Annexin-V/PI-staining based flow cytometric analysis (reference value: 1.4%). Type of series: functional.
Series [9] relates to HCT-116. The series is described as follows: Induction of apoptosis in human HCT116 cells assessed as effect on cleaved caspase 8 expression at 50 uM after 12 hrs by Western blot analysis. The format is functional, cell-based.
The test system of series [10] is HCT-116. The series is described as follows: Induction of apoptosis in human HCT116 cells assessed as effect on cleaved caspase 3 expression at 50 uM after 12 hrs by Western blot analysis. Type of series: functional, cell-based.
Series [11] deals with HCT-116. Nature of the series: Induction of apoptosis in human HCT116 cells assessed as effect on cleaved caspase 8 expression at 50 uM preincubated for 12 hrs followed by TNF-stimulation and measured after 24 hrs by Western blot analysis. Type of series: functional, cell-based. Summed up:
(§1)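 HCT116 pretreated 12 h with 50 μM, then TNF (10 ng/mL) 24 h; whole cell extracts blotted for cleaved caspase-8, cleaved caspase-3, cleaved PARP, tubulin.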

Series [12] relates to HCT-116. The series is described as follows: Induction of apoptosis in human HCT116 cells assessed as PARP cleavage at 50 uM preincubated for 12 hrs followed by TNF-stimulation and measured after 24 hrs by Western blot analysis. The format is functional, cell-based. Summed up: as §1
The test system of series [13] is HCT-116. The series is described as follows: Down regulation of TNF-induced ICAM-1 protein expression in human HCT116 cells at 50 uM pretreated for 12 hrs followed by TNF stimulation and measured after 24 hrs by Western blot analysis. The format is functional, cell-based. Summed up: (§2)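 HCT116 pretreated 12 h with 50 μM, then TNF (10 ng/mL) 24 h; whole cell extracts immunoblotted for ICAM-1, MMP-9, VEGF with tubulin as loading reference.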

For series [14], the system named is HCT-116. Nature of the series: Down regulation of TNF-induced VEGF protein expression in human HCT116 cells at 50 uM pretreated for 12 hrs followed by TNF stimulation and measured after 24 hrs by Western blot analysis. The format is functional, cell-based. Summed up: as §2
Series [15] deals with HCT-116. The series is described as follows: Down regulation of TNF-induced ICAM-1 mRNA expression in human HCT116 cells at 50 uM pretreated for 12 hrs followed by TNF stimulation and measured after 12 hrs by Western blot analysis. Type of series: functional, cell-based. The following applies: in the assay text read “RT-PCR analysis” for “Western blot analysis”. Summed up: (§3)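 HCT116 preincubated 12 h with graded concentrations, then TNF 10 ng/mL for a further 12 h; ICAM-1, VEGF, MMP-9 transcripts measured by RT-PCR, GAPDH for equal RNA loading.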

Series [16] relates to HCT-116. Nature of the series: Down regulation of TNF-induced MMP9 mRNA expression in human HCT116 cells at 50 uM pretreated for 12 hrs followed by TNF stimulation and measured after 12 hrs by Western blot analysis. The format is functional, cell-based. The following applies: in the assay text read “RT-PCR analysis” for “Western blot analysis”. Summed up: as §3
Series [17] concerns HCT-116. The series is described as follows: Down regulation of TNF-induced VEGF mRNA expression in human HCT116 cells at 50 uM pretreated for 12 hrs followed by TNF stimulation and measured after 12 hrs by Western blot analysis. Type of series: functional, cell-based. The following applies: in the assay text read “RT-PCR analysis” for “Western blot analysis”. Summed up:
as §3

The next series concerns HUVEC. Nature of the series: Inhibition of TNF-induced cell migration in HUVEC at 50 uM after 24 hrs by scratch wound healing assay. Type of series: functional, cell-based. The following applies: Homo sapiens. Summed up: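 HUVEC scratch assay: cells pretreated with graded concentrations, with or without TNF (10 ng/mL); uncovered area photographed at 24 h.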
The subject of series [18] is HCT-116. Nature of the series: Antiproliferative activity against human HCT116 cells assessed as reduction in TNF-induced number of Edu positive cells at 50 uM pretreated for 12 hrs followed by TNF stimulation and measured after 30 mins by Edu-incorporation based fluorescence microscopic analysis. Type of series: functional, cell-based. The essentials: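 HCT116 cells pretreated 12 h (50 μM), then TNF 10 ng/ml for 30 min; EdU-labelled proliferating cells examined by fluorescence microscopy; mean ± SD of three independent experiments.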

The subject of series [19] is HCT-116. Nature of the series: Inhibition of colony formation in TNF-induced human HCT116 cells pretreated with compound for 12 hrs before TNF stimulation for 30 mins and followed by replacement of fresh medium incubated for 10 days by crystal violet staining based analysis. Type of series: functional, cell-based. The essentials:
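HCT116 treated 12 h (10, 30, 50 μM), then TNF 10 ng/ml 30 min; medium replaced, growth continued 10 days; crystal violet staining; mean ± SD of three independent experiments.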

Take `Cc1cccc(-c2nn(CC(=S)Nc3cccc(C#N)c3)cc2-c2ccnc3ccccc23)n1`: the Activity in series [1] is 2%; with HCT-116 [3], “Non-Toxic”; in the series with HCT-116 [6] it was 3.2%; in the series with HCT-116 [7], 4.4%; in the series with HCT-116 [8], 3.6%. Further, the IC50 at TGF-beta receptor type-1 is 69 nM. Further, the inhibition result (in series [2]; in the series on HCT-116 [5]; in the series with HUVEC) was “Active” throughout. The inhibition result in the series with HCT-116 [4] and in the series with HCT-116 [19] was “Dose-dependent effect” each time. Also, the result in the series on HCT-116 [9], in the series with HCT-116 [10], in the series on HCT-116 [11], in the series with HCT-116 [12], with HCT-116 [13] and in the series on HCT-116 [14] was Active. Further, the outcome in the series on HCT-116 [15], with HCT-116 [16], in the series on HCT-116 [17] and in the series on HCT-116 [18] was Active.

As usually defined, the IC50 is the midpoint of a concentration-inhibition curve.
